The values that follow come from article PMC9786734 (Biomedical Chromatography, 2022).

Molecules are shown by their SMILES.

Data set [1] is described as follows: Pilot pharmacokinetic and tissue distribution study in mice after oral EAI045. It counts as in vivo, mouse (FVB/NRj wild-type, female). The method, boiled down:
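Five female FVB/NRj mice, 10–15 weeks old, fasted 3 h, then given one 20 mg/kg oral gavage dose. Vehicle: DMSO stock at 4 mg/ml, diluted with polysorbate 80–ethanol (1:1) and 5% glucose to 2 mg/ml. Tail-vein blood taken at 5, 15, 30 min, 1 and 2 h. At 4 h, cardiac puncture under isoflurane, then organs homogenised in 2% BSA. Cmax/Tmax observed; AUC0–t by trapezoidal rule; CL/F = dose/AUC0–t; mean ± SD.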

Data set [2] can be described thus: Short-term stability in mouse tissue homogenates. Format: in vitro ADME. The essentials:
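Blank homogenate made by homogenising the whole organ in ice-cold 2% (w/v) BSA in water. Medium QC (100 ng/ml) prepared by diluting high-QC plasma into the homogenate. Held 5 h at room temperature (n = 4), then acetonitrile protein precipitation with internal standard and LC–MS/MS quantification. Peak-area ratios were read from a 1/x²-weighted calibration line.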

A short description of data set [3]: Stability of methanolic stock solutions. It counts as physicochemical. As to conditions: 1.5 months at −30°C, methanol. The method, boiled down:
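Single-analyte stocks (0.5 mg/ml in methanol, made from 300–500 µg of weighed solid) stored 1.5 months at −30°C, then reanalysed by LC–MS/MS.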

Data set [4] is described as follows: Stability in mouse plasma QC samples. It counts as in vitro ADME. The method, boiled down: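 Pooled female mouse lithium–heparin plasma QCs at high (1,500 ng/ml) and low (6 ng/ml) levels, as 10 µl portions (n = 4). Three conditions: room temperature for 5 and 24 h; three freeze–thaw cycles (1 h thaw at room temperature, 1 day at −30°C); and 1.5 months at −30°C. Quantified by LC–MS/MS after acetonitrile precipitation.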

Setting [5] is: female, FVB/NRj, mouse, plasma, po, 20 mg/kg.

What is called AUC(0-t) is exposure summed from dosing to a finite time, without extrapolation to infinity. The low end stands for less exposure, the high end for more exposure. Usually Cmax stands for the maximum level reached in the sampled fluid or tissue. Broadly, the Tmax is the time at which the peak concentration occurs. As usually defined, the half-life is how long it takes for the measured level to halve. A lower half-life goes with fast loss. `O=C(O)C(c1cc(F)ccc1O)N1Cc2ccccc2C1=O` (stereo not drawn) [PIA, (5‐fluoro‐2‐hydroxyphenyl)(1‐oxo‐1,3‐dihydro‐2H‐isoindol‐2‐yl)acetic acid] had a concentration at 4 h in data set [1] (female, FVB/NRj, mouse, brain, po, 20 mg/kg) of 9.8 ng/g. The same compound had a concentration at 4 h in data set [1] (female, FVB/NRj, mouse, kidney, po, 20 mg/kg) of 30.8 ng/mL. Also, in data set [1] (setting [5]), the AUC(0-t) came out at 1870 ng·h/mL, the peak level (Cmax) was 1520 ng/mL, the Tmax was in the range of 15 to 30 min and the half-life is 70.2 ± 12.6 min. Besides, the “metabolite level compared with EAI045 (ratio)” value in data set [1] (pilot study, SIWC) was “ca. 5%”. In data set [1] (pilot study, all matrices except SIWC), the “metabolite level compared with EAI045” value is reported as “higher than 10%”. Also, the “plasma concentration (chromatogram sample)” value in data set [1] (plasma sample from a single mouse, oral 20 mg/kg EAI045) is 133 ng/mL. The “time by which PIA was more abundant in plasma than the parent drug” value in data set [1] (plasma, oral 20 mg/kg EAI045, mice) is not above 15 min. Besides, in data set [1] (small intestine with contents, 4 h after oral 20 mg/kg EAI045, mice, data not shown), the “absolute amount retrieved from SIWC” value is ~ 0.074 % of the EAI045 dose. In addition, the recovery at 5 h, 100 ng/ml in data set [2] (SIWC homogenate) came to 104 ± 3.4%. Also, in data set [2] (brain homogenate), the recovery at 5 h, 100 ng/ml came out at 99.7 ± 5.1%. This compound returned a recovery at 5 h, 100 ng/ml in data set [2] (kidney homogenate) of 99.4 ± 2.4%. Further, the recovery at 5 h, 100 ng/ml in data set [2] (liver homogenate) worked out at 114 ± 10.9%. In addition, the recovery at 5 h, 100 ng/ml in data set [2] (lung homogenate) is 107 ± 2%. For the same compound, in data set [2] (spleen homogenate), the recovery at 5 h, 100 ng/ml stood at 107 ± 7.6%. The “recovery of methanolic stock solution” value in data set [3] stood at 98.3%. In addition, in data set [4], the recovery at 1.5 months, 6 ng/ml amounted to 110 ± 9.6%; the recovery at 1.5 months, 1500 ng/ml is 90.8 ± 2.4%; the recovery at 5 h, 6 ng/ml was determined as 93.3 ± 1.8%; the recovery at 5 h, 1500 ng/ml was found to be 102 ± 4.1%. In data set [4], the recovery at 24 h, 6 ng/ml turned out to be 101 ± 8.3% and the recovery at 24 h, 1500 ng/ml worked out at 100 ± 6.2%.
